ChEMBL document CHEMBL1806353, “Synthesis of antitrypanosomal 1,2-dioxane derivatives based on a natural product scaffold” (Bioorg Med Chem Lett, 2011)

Test system: Trypanosoma brucei brucei
Assay: Antitrypanosomal activity against blood stream form of Trypanosoma brucei brucei BF427 after 48 hrs by Alamar Blue assay
Assay type: functional, organism-based
Conditions: BF427, 48 h
In short: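 Bloodstream-form T. b. brucei 427, starting inoculum 2 × 10³ parasites per well, exposed to 2-fold serial drug dilutions in HMI-9 with 10% FBS for 48 h at 37 °C, 5% CO₂. Final DMSO no more than 0.08%. Alamar Blue then added for a further 4 h, fluorescence read at 544/590 nm. IC50 from three biological replicates, each averaging three technical replicates.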

`O=C(C[C@@H]1CC[C@@H](/C=C/C(=O)c2ccccc2)OO1)OCc1ccccc1` and `O=C(C[C@@H]1CC[C@@H](/C=C\C(=O)c2ccccc2)OO1)OCc1ccccc1` are within 1.5-fold of each other in IC50: 0.51 µM for the first, 0.58 µM for the second.

First: CCOC(=O)/C=C/[C@@H]1CC[C@@H](CC(=O)OCc2ccccc2)OO1
Second: CCOC(=O)/C=C\[C@@H]1CC[C@@H](CC(=O)OCc2ccccc2)OO1
The IC50 of the first is 2.2-fold lower: 0.62 µM for the first, 1.35 µM for the second. The first is the more potent here.

`N#CC=C[C@@H]1CC[C@@H](CC(=O)OCc2ccccc2)OO1` (mixture of isomers) and `C=C[C@@H]1CC[C@@H](CC(=O)OCc2ccccc2)OO1` are within 1.5-fold of each other in IC50: 3.14 µM for the first, 3.03 µM for the second.

Going from `CC(C)(C)OC(=O)/C=C/[C@@H]1CC[C@@H](CC(=O)OCc2ccccc2)OO1` to `CC(C)(C)OC(=O)/C=C\[C@@H]1CC[C@@H](CC(=O)OCc2ccccc2)OO1`, the IC50 rises from 0.2 µM to 0.37 µM (1.8-fold). The first is the more potent here.

Compared with `O=C(/C=C/[C@@H]1CC[C@@H](CC(=O)OCc2ccccc2)OO1)OCc1ccccc1`, `O=C(/C=C\[C@@H]1CC[C@@H](CC(=O)OCc2ccccc2)OO1)OCc1ccccc1` is 2.7-fold lower in IC50: 0.64 µM for the first, 0.24 µM for the second.

`N=C(N)c1ccc(OCCCCCOc2ccc(C(=N)N)cc2)cc1` and `CC(=O)/C=C/[C@@H]1CC[C@@H](CC(=O)OCc2ccccc2)OO1` are within 1.5-fold of each other in IC50: 0.86 µM for the first, 0.9 µM for the second.

With `CC(=O)/C=C\[C@@H]1CC[C@@H](CC(=O)OCc2ccccc2)OO1` the IC50 was 1.88 µM.
